Measured values taken from ChEMBL document CHEMBL1129042, “Discovery of novel retinoic acid receptor agonists having potent antiproliferative activity in cervical cancer cells” (J Med Chem, 1996).

Assays:
[1] = molecular target: T1, Retinoic acid receptor alpha (Homo sapiens) (UniProt P10276); test: Percent transcriptional activation relative to ATRA in CV-1 cells expressing Retinoic acid receptor RAR alpha; type: functional, cell-based
T1 sequence (whole entry): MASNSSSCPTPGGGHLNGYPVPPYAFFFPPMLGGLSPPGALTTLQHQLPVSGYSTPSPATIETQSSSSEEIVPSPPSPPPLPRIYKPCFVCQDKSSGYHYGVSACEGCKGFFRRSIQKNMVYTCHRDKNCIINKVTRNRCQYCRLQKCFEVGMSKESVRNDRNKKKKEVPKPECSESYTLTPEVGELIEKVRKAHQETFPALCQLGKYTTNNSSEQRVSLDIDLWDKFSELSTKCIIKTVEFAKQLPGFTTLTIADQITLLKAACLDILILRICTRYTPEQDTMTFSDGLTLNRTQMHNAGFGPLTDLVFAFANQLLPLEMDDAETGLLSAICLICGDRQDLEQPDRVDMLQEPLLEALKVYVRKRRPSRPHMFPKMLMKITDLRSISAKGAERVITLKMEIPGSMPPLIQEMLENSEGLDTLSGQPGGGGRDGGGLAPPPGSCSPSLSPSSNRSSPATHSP
How it was run: (§1)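 Cotransfection transactivation assay in CV-1 cells. Full dose-response curves ran from 10^-12 to 10^-5 M. Efficacy is expressed as percent of the ATRA response, with ATRA set at 100%. Values are mean ± SEM of at least three separate experiments, each with triplicate determinations.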

[2] = molecular target: T2, Retinoic acid receptor gamma (Homo sapiens) (UniProt P13631); test: Percent transcriptional activation relative to ATRA in CV-1 cells expressing Retinoic acid receptor RAR gamma; type: functional, cell-based; how it was run: as §1
T2 sequence (whole entry): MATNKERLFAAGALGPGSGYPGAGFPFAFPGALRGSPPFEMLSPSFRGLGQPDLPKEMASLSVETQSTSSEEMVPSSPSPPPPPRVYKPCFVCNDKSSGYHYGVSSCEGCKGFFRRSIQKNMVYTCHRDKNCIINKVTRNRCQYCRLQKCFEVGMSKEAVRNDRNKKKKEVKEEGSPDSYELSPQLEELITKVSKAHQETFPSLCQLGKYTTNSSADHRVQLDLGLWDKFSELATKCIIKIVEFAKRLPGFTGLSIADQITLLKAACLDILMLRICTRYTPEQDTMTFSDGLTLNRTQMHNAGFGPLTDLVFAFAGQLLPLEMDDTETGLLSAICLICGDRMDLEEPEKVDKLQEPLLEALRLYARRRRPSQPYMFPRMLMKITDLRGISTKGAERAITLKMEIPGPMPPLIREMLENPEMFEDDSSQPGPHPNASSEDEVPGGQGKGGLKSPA

[3] = molecular target: T3, Retinoic acid receptor RXR-beta (Homo sapiens) (UniProt P28702); test: Percent transcriptional activation relative to ATRA in CV-1 cells expressing Retinoid X receptor RXR beta; type: functional, cell-based; how it was run: as §1
T3 sequence (whole entry): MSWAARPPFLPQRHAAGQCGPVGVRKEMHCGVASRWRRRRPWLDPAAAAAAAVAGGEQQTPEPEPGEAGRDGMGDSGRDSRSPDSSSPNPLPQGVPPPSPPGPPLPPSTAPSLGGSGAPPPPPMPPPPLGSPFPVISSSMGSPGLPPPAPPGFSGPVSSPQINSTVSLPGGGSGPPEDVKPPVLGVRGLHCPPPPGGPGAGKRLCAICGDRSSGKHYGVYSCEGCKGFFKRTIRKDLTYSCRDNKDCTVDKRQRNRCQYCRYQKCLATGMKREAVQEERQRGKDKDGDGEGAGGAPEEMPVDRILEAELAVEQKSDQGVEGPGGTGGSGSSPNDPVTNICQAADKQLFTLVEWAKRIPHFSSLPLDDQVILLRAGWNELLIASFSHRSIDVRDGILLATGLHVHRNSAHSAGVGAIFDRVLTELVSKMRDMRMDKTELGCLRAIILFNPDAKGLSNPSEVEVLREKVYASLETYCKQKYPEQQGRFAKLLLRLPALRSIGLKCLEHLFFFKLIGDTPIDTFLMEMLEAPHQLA

[4] = molecular target: T4, Retinoic acid receptor beta (Homo sapiens, UniProt P10826); test: Transcriptional activation in CV-1 cells expressing Retinoic acid receptor RAR beta; type: functional, cell-based
T4 sequence (P10826 whole entry): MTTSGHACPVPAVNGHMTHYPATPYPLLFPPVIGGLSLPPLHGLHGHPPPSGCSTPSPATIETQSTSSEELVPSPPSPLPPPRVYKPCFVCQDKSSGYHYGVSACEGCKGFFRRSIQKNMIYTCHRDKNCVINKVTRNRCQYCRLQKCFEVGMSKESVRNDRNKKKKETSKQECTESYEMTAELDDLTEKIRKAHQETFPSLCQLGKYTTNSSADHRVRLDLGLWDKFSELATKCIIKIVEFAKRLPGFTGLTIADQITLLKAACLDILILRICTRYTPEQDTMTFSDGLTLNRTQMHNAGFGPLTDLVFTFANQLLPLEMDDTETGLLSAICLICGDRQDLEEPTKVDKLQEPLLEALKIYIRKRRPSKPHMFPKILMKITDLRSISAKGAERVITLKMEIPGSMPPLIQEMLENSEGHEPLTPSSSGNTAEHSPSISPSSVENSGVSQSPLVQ

[5] = molecular target: T4, Retinoic acid receptor beta; test: Inhibition of [3H]ATRA binding to Retinoic acid receptor RAR beta
[6] = molecular target: T5, Retinoic acid receptor RXR-gamma (Homo sapiens, UniProt P48443); test: Transcriptional activation in CV-1 cells expressing Retinoid X receptor RXR gamma; type: functional, cell-based
T5 sequence (P48443 whole entry): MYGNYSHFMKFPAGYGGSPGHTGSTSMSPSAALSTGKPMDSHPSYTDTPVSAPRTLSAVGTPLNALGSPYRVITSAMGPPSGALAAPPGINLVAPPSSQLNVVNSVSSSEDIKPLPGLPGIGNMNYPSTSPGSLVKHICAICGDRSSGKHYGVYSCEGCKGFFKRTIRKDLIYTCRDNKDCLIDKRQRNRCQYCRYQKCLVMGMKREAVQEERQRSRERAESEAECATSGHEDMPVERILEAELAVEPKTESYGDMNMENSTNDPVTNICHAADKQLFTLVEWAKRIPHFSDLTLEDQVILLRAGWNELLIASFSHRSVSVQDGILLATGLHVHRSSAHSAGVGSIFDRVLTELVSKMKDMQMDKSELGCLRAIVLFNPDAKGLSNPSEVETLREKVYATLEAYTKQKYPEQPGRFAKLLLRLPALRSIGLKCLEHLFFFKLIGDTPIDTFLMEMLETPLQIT

[7] = molecular target: T5, Retinoic acid receptor RXR-gamma; test: Inhibition of [3H]9-cis-RA binding to Retinoid X receptor RXR gamma
[8] = molecular target: T6, Retinoic acid receptor RXR-beta (Homo sapiens, UniProt P28702); test: Inhibition of [3H]9-cis-RA binding to Retinoid X receptor RXR beta
T6 sequence (P28702 whole entry): T3 sequence (whole entry)

[9] = molecular target: T6, Retinoic acid receptor RXR-beta; test: Transcriptional activation in CV-1 cells expressing Retinoid X receptor RXR beta; type: functional, cell-based
[10] = molecular target: T7, Retinoic acid receptor RXR-alpha (Homo sapiens, UniProt P19793); test: Transcriptional activation in CV-1 cells expressing Retinoid X receptor RXR alpha; type: functional, cell-based
T7 sequence (P19793 whole entry): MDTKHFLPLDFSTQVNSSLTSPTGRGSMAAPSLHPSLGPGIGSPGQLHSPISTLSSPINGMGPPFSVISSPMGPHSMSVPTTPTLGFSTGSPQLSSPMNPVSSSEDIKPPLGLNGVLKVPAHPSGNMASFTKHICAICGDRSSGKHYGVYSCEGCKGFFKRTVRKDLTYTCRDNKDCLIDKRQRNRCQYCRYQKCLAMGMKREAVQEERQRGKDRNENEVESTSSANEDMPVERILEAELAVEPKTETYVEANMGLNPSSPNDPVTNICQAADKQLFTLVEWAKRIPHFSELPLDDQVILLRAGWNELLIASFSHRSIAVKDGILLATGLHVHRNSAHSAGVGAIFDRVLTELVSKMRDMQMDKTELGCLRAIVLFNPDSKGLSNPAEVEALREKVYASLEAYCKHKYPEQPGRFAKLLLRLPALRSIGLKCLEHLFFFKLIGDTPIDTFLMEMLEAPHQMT

[11] = molecular target: T7, Retinoic acid receptor RXR-alpha; test: Inhibition of [3H]9-cis-RA binding to Retinoid X receptor RXR alpha
[12] = molecular target: T8, Retinoic acid receptor alpha (Homo sapiens, UniProt P10276); test: Inhibition of [3H]ATRA binding to Retinoic acid receptor RAR alpha
T8 sequence (P10276 whole entry): T1 sequence (whole entry)

[13] = molecular target: T8, Retinoic acid receptor alpha; test: Transcriptional activation in CV-1 cells expressing Retinoic acid receptor RAR alpha; type: functional, cell-based
[14] = molecular target: T5, Retinoic acid receptor RXR-gamma; test: Transcriptional activation in CV-1 cells expressing Retinoid X receptor RXR gamma; Not active; type: functional, cell-based
[15] = molecular target: T7, Retinoic acid receptor RXR-alpha; test: Transcriptional activation in CV-1 cells expressing Retinoid X receptor RXR alpha; Not active; type: functional, cell-based

Compound `CC1=C(/C=C/C(C)=C/C=C/C(C)=C/C(=O)O)C(C)(C)CCC1` has an Efficacy [1] of 100%, an Efficacy [2] of 100% and an Efficacy [3] of 100%.

In the case of `CC1=C(/C=C/C(C)=C\C=C\C(C)=C\C(=O)O)C(C)(C)CCC1`, the Efficacy [1] is reported as 81%, the Efficacy [2] is reported as 93% and the Efficacy [3] is reported as 128%.

`CC(/C=C/C=C(\C)c1cc(C(C)(C)C)cc(C(C)(C)C)c1)=C\C(=O)O` (stereo in doubt; form 1) [listing 1 of 2 here] gave an EC50 [4] of 24 nM, a Ki [5] of 90 nM and an EC50 [6] of 77 nM. It also gave a Ki [7] of 9.3 nM, a Ki [8] of 10.2 nM and an EC50 [9] of 87 nM. The EC50 [10] was 134 nM, the Ki [11] was 4.6 nM and the Ki [12] was 63.5 nM. The EC50 [13] was 65 nM.

`CC(/C=C/C=C(\C)c1cc(C(C)(C)C)cc(C(C)(C)C)c1)=C\C(=O)O` (stereo in doubt; form 1) [listing 2 of 2 here] was tested, and the Efficacy [1] was 39%, the Efficacy [2] was 58% and the Efficacy [3] was 27%.

With `CC(/C=C/C=C(\C)c1cc(C(C)(C)C)cc(C(C)(C)C)c1)=C\C(=O)O` (stereo in doubt; form 2) [listing 1 of 2 here] the EC50 [4] was 2.2 nM, the Ki [5] was 0.7 nM and the EC50 [14] was “Not Active”. For the same compound, the Ki [7] was 320 nM, the Ki [8] was 560 nM and the EC50 [9] was “Not Active”. The EC50 [15] was “Not Active”, the Ki [11] was 223 nM and the Ki [12] was 1.1 nM.

With `CC(/C=C/C=C(\C)c1cc(C(C)(C)C)cc(C(C)(C)C)c1)=C\C(=O)O` (stereo in doubt; form 2) [listing 2 of 2 here] the Efficacy [1] was 31% and the Efficacy [2] was 48%.
